Test results from ChEMBL document CHEMBL3045605, “Synthesis and anticancer evaluation of novel 3,5-diaryl-thiazolo[4,5-d]pyrimidin-2-one derivatives” (2013).

How the values were obtained:
Assay type in all cases: functional
HT-29 = experiment: Anticancer activity against Homo sapiens (human) HT-29 cells assessed as cell growth at 10 uM by SRB assay; details: read-out: Activity
Outline: (§1)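 NCI 60-cell human tumour panel (nine cancer types) screened at one concentration, 10−5 M. Cell growth estimated by sulforhodamine B protein staining and reported as percent growth of treated cells relative to untreated controls.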

HCT-116 = experiment: Anticancer activity against Homo sapiens (human) HCT116 cells assessed as cell growth at 10 uM by SRB assay; details: read-out: Activity; outline: as §1
NCI-H460 = experiment: Anticancer activity against Homo sapiens (human) NCI-H460 cells assessed as cell growth at 10 uM by SRB assay; details: read-out: Activity
Outline: (§2)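 Single-dose screen in the NCI 60-human-tumour-cell-line panel (nine cancer types) at 10−5 M. Cell growth was estimated by sulforhodamine B protein staining and reported as percent growth of treated cells relative to untreated controls.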

NCI-H522 = experiment: Anticancer activity against Homo sapiens (human) NCI-H522 cells by SRB assay
Outline: (§3)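 Five-dose NCI 60-cell-line panel testing at tenfold dilutions from 10−4 to 10−8 M, with growth read by sulforhodamine B protein staining. For each cell line: GI50 is the molar concentration giving half growth inhibition; TGI is total growth inhibition (cytostatic); LC50 is the molar concentration killing 50% of the initial cells (cytotoxic).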

HL-60(TB) = experiment: Anticancer activity against Homo sapiens (human) HL-60(TB) cells by SRB assay
Outline: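 NCI panel of about 60 human tumour cell lines, tested at five tenfold dilutions from 10−4 to 10−8 M, with sulforhodamine B read-out. GI50 (molar concentration giving half growth inhibition), TGI (total growth inhibition) and LC50 (50% death of initial cells) were calculated for each cell line.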

SR = experiment: Anticancer activity against Homo sapiens (human) SR cells assessed as cell growth at 10 uM by SRB assay; details: read-out: Activity
Outline: (§4)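 NCI 60-cell human tumour panel (leukemia, melanoma, lung, colon, CNS, breast, ovarian, prostate, renal lines) given a single 10−5 M dose. Growth is expressed as percent growth of treated cells relative to untreated controls, with cell growth/viability estimated by sulforhodamine B protein staining.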

[1] = Anticancer activity against Homo sapiens (human) RPMI8266 cells assessed as cell growth at 10 uM by SRB assay; details: read-out: Activity; outline: as §2
K562 = experiment: Anticancer activity against Homo sapiens (human) K562 cells assessed as cell growth at 10 uM by SRB assay; details: read-out: Activity; outline: as §1
MOLT-4 = experiment: Anticancer activity against Homo sapiens (human) MOLT4 cells assessed as cell growth at 10 uM by SRB assay; details: read-out: Activity; outline: as §2
CCRF-CEM = experiment: Anticancer activity against Homo sapiens (human) CCRF-CEM cells assessed as cell growth at 10 uM by SRB assay; details: read-out: Activity; outline: as §1
ACHN [2] = experiment: Anticancer activity against Homo sapiens (human) ACHN cells by SRB assay
Outline: (§5)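 NCI 60-line panel, five tenfold dilutions from 10−4 to 10−8 M, growth read by sulforhodamine B staining against untreated controls. From the dose–response per line: GI50 (molar concentration giving half growth inhibition), TGI (molar concentration giving total growth inhibition, cytostatic) and LC50 (molar concentration killing 50% of initial cells, cytotoxic).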

OVCAR-8 [3] = experiment: Anticancer activity against Homo sapiens (human) OVCAR8 cells by SRB assay; outline: as §3
OVCAR-5 = experiment: Anticancer activity against Homo sapiens (human) OVCAR5 cells by SRB assay; details: read-out: pTGI (converted); outline: as §3
OVCAR-4 = experiment: Anticancer activity against Homo sapiens (human) OVCAR4 cells by SRB assay; outline: as §3
IGROV-1 = experiment: Anticancer activity against Homo sapiens (human) IGROV1 cells by SRB assay; outline: as §5
SK-MEL-5 = experiment: Anticancer activity against Homo sapiens (human) SK-MEL-5 cells by SRB assay; outline: as §3
UACC-257 = experiment: Anticancer activity against Homo sapiens (human) UACC257 cells by SRB assay
Outline: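 NCI five-dose follow-up on the 60-line human tumour panel at tenfold dilutions from 10−4 to 10−8 M, with growth read by sulforhodamine B protein assay against untreated controls. For each cell line, GI50 (half growth inhibition), TGI (total growth inhibition) and LC50 (50% death of initial cells) are calculated as molar concentrations.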

M14 = experiment: Anticancer activity against Homo sapiens (human) M14 cells by SRB assay; outline: as §5
SNB-19 = experiment: Anticancer activity against Homo sapiens (human) SNB19 cells by SRB assay; outline: as §3
KM12 = experiment: Anticancer activity against Homo sapiens (human) KM12 cells by SRB assay; outline: as §5
786-0 = experiment: Anticancer activity against Homo sapiens (human) 786-0 cells assessed as cell growth at 10 uM by SRB assay; details: read-out: Activity; outline: as §1
SK-OV-3 = experiment: Anticancer activity against Homo sapiens (human) SKOV3 cells assessed as cell growth at 10 uM by SRB assay; details: read-out: Activity; outline: as §2
OVCAR-8 [4] = experiment: Anticancer activity against Homo sapiens (human) OVCAR8 cells assessed as cell growth at 10 uM by SRB assay; details: read-out: Activity; outline: as §2
SK-MEL-28 = experiment: Anticancer activity against Homo sapiens (human) SK-MEL-28 cells assessed as cell growth at 10 uM by SRB assay; details: read-out: Activity; outline: as §2
LOX IMVI = experiment: Anticancer activity against Homo sapiens (human) LOXIMVI cells assessed as cell growth at 10 uM by SRB assay; details: read-out: Activity; outline: as §1
SF-295 = experiment: Anticancer activity against Homo sapiens (human) SF295 cells assessed as cell growth at 10 uM by SRB assay; details: read-out: Activity; outline: as §2
MDA-MB-468 = experiment: Anticancer activity against Homo sapiens (human) MDA-MB-468 cells by SRB assay; outline: as §3
DU-145 = experiment: Anticancer activity against Homo sapiens (human) DU145 cells by SRB assay; outline: as §5
RXF 393 = experiment: Anticancer activity against Homo sapiens (human) RXF393 cells by SRB assay; outline: as §3
PC-3 = experiment: Anticancer activity against Homo sapiens (human) PC3 cells by SRB assay; outline: as §3
BT-549 = experiment: Anticancer activity against Homo sapiens (human) BT549 cells assessed as cell growth at 10 uM by SRB assay; details: read-out: Activity; outline: as §1
UO-31 = experiment: Anticancer activity against Homo sapiens (human) UO31 cells assessed as cell growth at 10 uM by SRB assay; details: read-out: Activity; outline: as §4
CAKI-1 = experiment: Anticancer activity against Homo sapiens (human) CAKI-1 cells assessed as cell growth at 10 uM by SRB assay; details: read-out: Activity; outline: as §1
SN12C = experiment: Anticancer activity against Homo sapiens (human) SN12C cells assessed as cell growth at 10 uM by SRB assay; details: read-out: Activity; outline: as §2
ACHN [5] = experiment: Anticancer activity against Homo sapiens (human) ACHN cells assessed as cell growth at 10 uM by SRB assay; details: read-out: Activity; outline: as §1
[6] = read-out: pLC50 (the source's name) (converted)

O=c1sc2c(Cl)nc(-c3ccccc3)nc2n1-c1ccccc1
growth at 10 µM (HT-29): 10%
growth at 10 µM (HCT-116): -53%
growth at 10 µM (NCI-H460): 78%
GI50 (NCI-H522): 1.23 µM
TGI (NCI-H522; read-out: pTGI (converted)): 3.02 µM
GI50 (HL-60(TB)): 5.89 µM
growth at 10 µM (SR): 8%
growth at 10 µM [1]: 75%
growth at 10 µM (K562): 19%
growth at 10 µM (MOLT-4): 54%
growth at 10 µM (CCRF-CEM): 23%
GI50 (ACHN [2]): 6.92 µM
GI50 (OVCAR-8 [3]): 2.04 µM
TGI (OVCAR-8 [3]; read-out: pTGI): 43.7 µM
TGI (OVCAR-5): 45.7 µM
GI50 (OVCAR-4): 5.01 µM
TGI (OVCAR-4; read-out: pTGI (converted)): 35.5 µM
GI50 (IGROV-1): 1.78 µM
LC50 (IGROV-1): 18.2 µM
TGI (IGROV-1; read-out: pTGI (converted)): 4.79 µM
GI50 (SK-MEL-5): 15.5 µM
GI50 (UACC-257): 8.91 µM
TGI (UACC-257; read-out: pTGI (converted)): 31.6 µM
GI50 (M14): 3.8 µM
TGI (M14; read-out: pTGI (converted)): 35.5 µM
GI50 (SNB-19): 41.7 µM
GI50 (KM12): 81.3 µM
growth at 10 µM (786-0): 41%
growth at 10 µM (SK-OV-3): 81%
growth at 10 µM (OVCAR-8 [4]): -45%
growth at 10 µM (SK-MEL-28): 9%
growth at 10 µM (LOX IMVI): -44%
growth at 10 µM (SF-295): 92%
GI50 (MDA-MB-468): 3.63 µM
GI50 (DU-145): 4.68 µM
CC50 (DU-145; [6]): 81.3 µM
TGI (DU-145; read-out: pTGI (converted)): 23.4 µM
GI50 (RXF 393): 2.4 µM
LC50 (RXF 393): 38 µM
TGI (RXF 393; read-out: pTGI (converted)): 8.91 µM
GI50 (PC-3): 3.31 µM
CC50 (PC-3; [6]): 81.3 µM
TGI (PC-3; read-out: pTGI (converted)): 14.5 µM
growth at 10 µM (BT-549): 86%
growth at 10 µM (UO-31): -79%
growth at 10 µM (CAKI-1): -30%
growth at 10 µM (SN12C): 43%
growth at 10 µM (ACHN [5]): 42%
